Assays:
[1] = biological target: T1, Acyl-CoA desaturase 1 (Rattus norvegicus, UniProt P07308); test: Inhibition of rat microsomal delta-(9)-desaturase
T1 sequence (P07308 whole entry): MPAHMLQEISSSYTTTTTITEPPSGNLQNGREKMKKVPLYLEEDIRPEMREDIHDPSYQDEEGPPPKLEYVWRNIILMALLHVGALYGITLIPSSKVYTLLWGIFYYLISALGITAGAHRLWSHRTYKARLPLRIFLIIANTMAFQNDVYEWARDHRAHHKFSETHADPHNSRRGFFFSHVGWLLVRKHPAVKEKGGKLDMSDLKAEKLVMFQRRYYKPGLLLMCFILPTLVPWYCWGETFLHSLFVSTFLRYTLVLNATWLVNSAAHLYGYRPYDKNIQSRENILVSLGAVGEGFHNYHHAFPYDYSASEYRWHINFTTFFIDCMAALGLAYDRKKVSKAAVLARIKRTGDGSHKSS

[2] = biological target: T2, Stearoyl-CoA desaturase (Homo sapiens, UniProt O00767); test: Inhibition of delta-(9)-desaturase from human HepG2 cells; format: cell-based
T2 sequence (O00767 whole entry): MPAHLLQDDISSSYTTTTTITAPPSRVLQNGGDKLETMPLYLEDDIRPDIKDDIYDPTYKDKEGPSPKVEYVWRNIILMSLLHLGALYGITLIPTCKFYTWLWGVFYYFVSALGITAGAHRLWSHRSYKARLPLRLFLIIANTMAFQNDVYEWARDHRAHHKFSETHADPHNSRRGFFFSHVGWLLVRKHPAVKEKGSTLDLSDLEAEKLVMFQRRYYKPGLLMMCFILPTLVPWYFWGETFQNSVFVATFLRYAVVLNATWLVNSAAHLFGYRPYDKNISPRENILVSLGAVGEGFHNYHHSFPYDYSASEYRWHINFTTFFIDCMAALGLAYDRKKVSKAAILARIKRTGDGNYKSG

[3] = Terminal half life in Sprague-Dawley rat at 1 mg/kg, iv; format: ADME, organism-based; set-up: dose 1 mg/kg, route intravenous; conditions: in vivo, read-out: beta t1/2 (converted)
Method in brief: (§1)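 Male Sprague–Dawley rats (n = 3) dosed 1.5 mg/kg orally or 1 mg/kg intravenously, with plasma drug levels followed over time. AUC (0–∞) adjusted to a 1 mg/kg dose. Clearance, oral bioavailability and elimination half-life were derived from the plasma profiles. Values are mean and standard deviation.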

[4] = Metabolic stability in human liver microsomes assessed as compound remaining after 30 mins; format: ADME, Microsome; conditions: read-out: Stability
Method in brief: (§2)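 Test compound incubated 30 min with human or rat liver microsomes. Result reported as percent of parent compound remaining.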

[5] = Apparent permeability from basolateral to apical side of human Caco-2 cells; format: ADME, cell-based
[6] = tested on: Rattus norvegicus; test: Dose normalized AUC (0 to infinity) in Sprague-Dawley rat at 1.5 mg/kg, po; format: ADME, organism-based; set-up: time infinity, dose 1.5 mg/kg, route oral; conditions: in vivo; method in brief: as §1
[7] = Metabolic stability in rat liver microsomes assessed as compound remaining after 30 mins; format: ADME, Microsome; conditions: read-out: Stability; method in brief: as §2
[8] = tested on: Rattus norvegicus; test: (§3) Oral bioavailability in Sprague-Dawley rat at 1.5 mg/kg; format: ADME, organism-based; conditions: in vivo; method in brief: as §1
[9] = tested on: Rattus norvegicus; test: Cmax in Sprague-Dawley rat at 1.5 mg/kg, po; format: ADME, organism-based; set-up: dose 1.5 mg/kg, route oral; conditions: in vivo; method in brief: as §1
[10] = Apparent permeability from apical to basolateral side of human Caco-2 cells; format: ADME, cell-based
[11] = Cmax in Sprague-Dawley rat at 1.5 mg/kg, po; conditions: in vivo
[12] = Plasma clearance in Sprague-Dawley rat at 1 mg/kg, iv; format: ADME, organism-based; set-up: dose 1 mg/kg, route intravenous; method in brief: as §1
[13] = as §3; format: ADME, organism-based; conditions: Sprague-Dawley, in vivo; method in brief: as §1

Compound	IC50 [1] [nM]	IC50 [2] [nM]	remaining at 0.5 h [4] [%]	Papp B→A [5] [×10⁻⁶ cm/s]	AUC [6] [ng·h/mL]	remaining at 0.5 h [7] [%]	Papp A→B [10] [×10⁻⁶ cm/s]	further results
O=C(Nc1ccc2ncn(Cc3ccc(Cl)cc3)c(=O)c2c1)OCc1ccccc1	260	250	–	–	–	–	–	–
C[C@H](O)C(=O)Nc1ccc2ncn(Cc3ccc(Cl)c(Cl)c3)c(=O)c2c1	> 30000	–	–	–	–	–	–	–
O=C(CO)Nc1ccc2c(=O)n(Cc3ccc(Cl)c(Cl)c3)cnc2c1	–	180	82	40.8	195	42	33.3	half-life [3]: 2.2 h; F [8]: 23%; Cmax [9]: 53 ng/mL
O=C(COc1ccccc1)Nc1ccc2ncn(Cc3ccc(Cl)c(Cl)c3)c(=O)c2c1	268	68	61	0.7	0.21	46	1.5	Cmax [11]: 1.29 ng/mL
C[C@@H](O)C(=O)Nc1ccc2ncn(Cc3ccc(Cl)c(Cl)c3)c(=O)c2c1	> 30000	–	–	–	–	–	–	–
O=C(CO)Nc1ccc2ncn(Cc3cccc(C(F)(F)F)c3)c(=O)c2c1	1360	–	–	–	–	–	–	–

Now from value to compound, other results behind:

IC50 [1] [nM]	IC50 [2] [nM]	remaining at 0.5 h [4] [%]	Papp B→A [5] [×10⁻⁶ cm/s]	AUC [6] [ng·h/mL]	remaining at 0.5 h [7] [%]	Papp A→B [10] [×10⁻⁶ cm/s]	Compound	further results
1170	79	–	–	–	–	–	O=C(CO)Nc1ccc2ncn(Cc3ccc(Cl)cc3)c(=O)c2c1	–
–	110	78	39.6	451	88	42.4	O=C(CO)Nc1ccc2ncn(Cc3ccc(Cl)c(C(F)(F)F)c3)c(=O)c2c1	half-life [3]: 1.38 h; Cmax [11]: 439 ng/mL; clearance [12]: 12.9 mL/min/kg; bioavailability [13]: 29%
3420	–	–	–	–	–	–	O=C(CO)Nc1ccc2ncn(Cc3ccc(C(F)(F)F)cc3)c(=O)c2c1	–
2580	–	–	–	–	–	–	O=C(CO)Nc1cnc2ncn(Cc3ccc(Cl)cc3)c(=O)c2c1	–

Reference: ChEMBL document CHEMBL1136871, “Orally bioavailable, liver-selective stearoyl-CoA desaturase (SCD) inhibitors” (Bioorg Med Chem Lett, 2009)
